For 10 compounds, Activity, inhibition and CFU results are on record in ChEMBL document CHEMBL1140834, “Identifying the important structural elements of brominated furanones for inhibiting biofilm formation by Escherichia coli” (2008).

Assay [1] has as its system Escherichia coli. Put plainly: Antibacterial activity against Escherichia coli RP437/pRSH103 at 5 to 10 ug/ml. Type of assay: functional, organism-based. Summed up: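 Toxicity followed as growth curves. OD600 of E. coli cultures was monitored over time in LB medium with tetracycline, containing a range of furanone concentrations.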
For assay [2], the system named is Escherichia coli. Put plainly: Inhibition of Escherichia coli biofilm formation at 60 ug/mL. Type of assay: functional. Summed up: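 DsRed-express-labeled E. coli biofilms were grown 24 h at 37 C on 316 L stainless steel coupons, with furanone added to the growth medium. Imaged by confocal microscopy. Biomass, surface coverage and mean thickness were calculated from the images and expressed relative to a no-furanone control. Four replicates.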

The test system of assay [3] is Escherichia coli. As to the kind of experiment: Antibacterial activity against Escherichia coli at 60 ug/mL. Type of assay: functional, organism-based.
Assay [4] has as its system Escherichia coli. Put plainly: Antibacterial activity against Escherichia coli RP437/pRSH103 assessed as reduction of colony forming unit at 40 ug/ml after 3 hrs. Type of assay: functional. Put shortly: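 Viable counts (CFU/mL) taken before and after 3 h exposure at 37 C. A parallel culture given the same amount of ethanol (0.2%) served as negative control.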

Activity calls are given as the source filed them. No cut-off for these calls is given here.

For the compound `O=C1O/C(=C\Br)C(Br)=C1CBr`, the result in the assay with Escherichia coli [1] was Active.
With `CC1=C(Br)C(C(Br)Br)OC1=O` (centres undefined), testing at 60 µg/mL in the assay with Escherichia coli [2] gave an inhibition of 19%. Moreover, in the assay on Escherichia coli [3], the outcome was inactive.
For `O=C1OC(=C(Br)Br)C=C1C(Br)Br` the same measures were 80% and “inactive”.
On the same counts, the results for `CC1=C(Br)/C(=C/Br)OC1=O` are 75% and “inactive”.
On the same counts, the results for `CC1=CC(=C(Br)Br)OC1=O` are 63% and “inactive”.
Consider `CC1=CC(=O)OC1=O`, for which the outcome with Escherichia coli [3] was inactive.
For `O=C1OC(=C(Br)Br)C=C1CBr`, the CFU in the assay on Escherichia coli [4] worked out at 390 mL⁻¹.
As to `CC1=C(Br)C(Br)(C(Br)Br)OC1=O` (centres undefined), the result in the assay with Escherichia coli [3] was inactive.
`CC1=CC(C)OC1=O` (centres undefined): in the assay with Escherichia coli [3], the outcome was inactive.
The same measure, in the same setting: then `COC1=CC(=O)OC1`, with “inactive”.
